The source made the active and inactive calls. The calls are words filed in the database; no cut-off is given here.
Key:
[1] = biological target: T1, 3-oxo-5-alpha-steroid 4-dehydrogenase 1 (Homo sapiens) (UniProt P18405); assay: Inhibition of human 5alpha reductase 1 expressed in HEK293 cells assessed as inhibition of conversion of [14C]4-androstene-3,17-dione to [14C]5R-androstane-3,17-dione at 0.3 uM after 1 hr; assay type: cell-based
T1 sequence (whole entry): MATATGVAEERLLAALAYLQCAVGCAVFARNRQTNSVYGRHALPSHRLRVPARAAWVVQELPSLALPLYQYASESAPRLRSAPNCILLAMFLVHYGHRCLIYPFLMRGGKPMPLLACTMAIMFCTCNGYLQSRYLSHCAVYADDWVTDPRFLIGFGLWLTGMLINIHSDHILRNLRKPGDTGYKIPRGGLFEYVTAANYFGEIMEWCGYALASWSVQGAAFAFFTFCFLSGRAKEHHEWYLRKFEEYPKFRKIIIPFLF
Outline: (§1)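 Intact HEK-293 cells transfected with pCMV-neo-h5α-reductase type 1 or type 2 were plated at 500 000 cells/well at 37 °C. They were incubated with 15 000 cpm [14C]-Δ4-dione and inhibitor (final 0.3 or 3 μM), in duplicate, for 1 h (type 1) or 3 h (type 2). Steroids were extracted and separated by TLC (toluene/EtOAc 4:1). Radioactivity gave % transformation and % inhibition.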

[2] = biological target: T2, 17-beta-hydroxysteroid dehydrogenase type 1 (Homo sapiens) (UniProt P14061); assay: Inhibition of human 17beta-HSD1 expressed in HEK293 cells assessed as inhibition of reduction of [14C]estrone into [14C]estradiol at 0.1 uM; assay type: cell-based
T2 sequence (whole entry): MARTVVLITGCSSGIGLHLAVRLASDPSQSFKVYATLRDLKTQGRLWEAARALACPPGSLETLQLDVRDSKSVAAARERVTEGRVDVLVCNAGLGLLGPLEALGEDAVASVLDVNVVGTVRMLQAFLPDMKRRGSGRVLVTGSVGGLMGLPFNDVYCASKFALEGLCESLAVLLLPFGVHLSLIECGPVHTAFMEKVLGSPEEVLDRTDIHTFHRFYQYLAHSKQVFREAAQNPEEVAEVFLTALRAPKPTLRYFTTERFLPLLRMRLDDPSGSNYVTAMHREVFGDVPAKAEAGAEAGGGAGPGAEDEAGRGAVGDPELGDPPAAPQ
Outline: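 Enzyme source: sonicated HEK-293 cells transfected with the h17β-HSD1 gene. Inhibitor was dissolved in ethanol and tested at final concentrations of 0.1 and 1 μM. The [14C]-E1 to [14C]-E2 assay was run as in an earlier report.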

[3] = tested on: HEK293; assay: Inhibition of human 17beta-HSD5 expressed in HEK293 cells assessed as inhibition of conversion of [14C]4-androstene-3,17-dione to [14C]testosterone at 0.3 uM after 20 hrs; assay type: cell-based
Outline: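 Intact HEK-293 cells stably transfected with pCMV-neo-h17β-HSD5 were plated at 500 000 cells/well. They were incubated with 15 000 cpm [4-14C]-Δ4-dione and inhibitor in ethanol (0.3 or 3 μM) for 20 h at 37 °C, 5% CO2, in triplicate. Steroids were then extracted, separated and quantified.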

[4] = biological target: T3, 3-oxo-5-alpha-steroid 4-dehydrogenase 2 (Homo sapiens) (UniProt P31213); assay: Inhibition of human 5alpha reductase 2 expressed in HEK293 cells assessed as inhibition of conversion of [14C]4-androstene-3,17-dione to [14C]5R-androstane-3,17-dione at 0.3 uM after 3 hrs; assay type: cell-based; outline: as §1
T3 sequence (whole entry): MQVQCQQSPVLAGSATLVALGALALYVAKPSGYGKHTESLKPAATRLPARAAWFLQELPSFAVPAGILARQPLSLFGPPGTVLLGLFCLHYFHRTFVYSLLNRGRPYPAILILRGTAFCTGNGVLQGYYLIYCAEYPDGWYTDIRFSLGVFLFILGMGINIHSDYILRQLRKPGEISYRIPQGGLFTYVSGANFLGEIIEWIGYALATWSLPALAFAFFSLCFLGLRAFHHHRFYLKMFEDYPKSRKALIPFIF

[5] = biological target: T4, 3-keto-steroid reductase/17-beta-hydroxysteroid dehydrogenase 7 (Homo sapiens) (UniProt P56937); assay: Inhibition of human 17beta-HSD7 expressed in HEK293 cells assessed as inhibition of reduction of [14C]dihydrotestosterone into [14C]5alpha-androstane-3beta,17beta-diol at 3 uM after 18 hrs; assay type: cell-based
T4 sequence (whole entry): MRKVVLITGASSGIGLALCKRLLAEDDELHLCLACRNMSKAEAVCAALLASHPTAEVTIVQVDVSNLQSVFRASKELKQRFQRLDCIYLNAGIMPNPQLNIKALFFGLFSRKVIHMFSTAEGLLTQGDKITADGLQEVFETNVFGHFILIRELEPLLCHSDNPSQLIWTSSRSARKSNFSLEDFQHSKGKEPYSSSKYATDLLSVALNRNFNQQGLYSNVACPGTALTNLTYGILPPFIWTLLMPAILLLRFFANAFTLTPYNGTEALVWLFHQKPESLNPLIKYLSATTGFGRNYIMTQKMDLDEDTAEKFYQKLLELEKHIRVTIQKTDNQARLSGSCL
Outline: (§2)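 Intact HEK-293 cells stably overexpressing h17β-HSD7 (pCMV-neo, G-418 selected) were plated at 500 000 cells/well in MEM with 10% fetal calf serum at 37 °C. Fresh medium received 15 000 cpm (~150 nM) [4-14C]-DHT plus ethanolic inhibitor, and cells were incubated 18 h. Steroids were extracted twice with diethyl ether. Assays were done in duplicate.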

[6] = biological target: T5, 3-keto-steroid reductase/17-beta-hydroxysteroid dehydrogenase 7 (Homo sapiens, UniProt P56937); assay: Inhibition of human 17beta-HSD7 expressed in HEK293 cells assessed as inhibition of reduction of [14C]estrone into [14C]estradiol after 7 hrs; assay type: cell-based
T5 sequence (P56937 whole entry): T4 sequence (whole entry)
Outline: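 Intact HEK-293 cells stably overexpressing h17β-HSD7 were plated at 500 000 cells/well in MEM/10% FCS at 37 °C. Fresh medium received 15 000 cpm (~150 nM, below Km) [4-14C]-estrone plus ethanolic inhibitor for 7 h. Steroids were extracted with diethyl ether. Screening used two inhibitor concentrations in duplicate or triplicate and is reported as % inhibition of E1→E2.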

[7] = biological target: T4, 3-keto-steroid reductase/17-beta-hydroxysteroid dehydrogenase 7 (Homo sapiens); assay: Inhibition of human 17beta-HSD7 expressed in HEK293 cells assessed as inhibition of reduction of [14C]dihydrotestosterone into [14C]5alpha-androstane-3beta,17beta-diol at 0.3 uM after 18 hrs; assay type: cell-based; outline: as §2
[8] = biological target: T4, 3-keto-steroid reductase/17-beta-hydroxysteroid dehydrogenase 7 (Homo sapiens); settings: HEK293, at 0.3 µM
[9] = biological target: T4, 3-keto-steroid reductase/17-beta-hydroxysteroid dehydrogenase 7 (Homo sapiens); settings: HEK293, at 3 µM

Q: For `CC1(C)CC[C@@]2(CC[C@H]3[C@@H]4CC[C@H]5NC(=O)CC[C@]5(C)[C@H]4CC[C@@]32C)OC1=O`, which inhibition [1] is on record?
A: The inhibition was “inactive”.

Q: What about the inhibition [2] of the same compound?
A: Its inhibition is “inactive”.

Q: And the inhibition [3]?
A: The inhibition was 90%.

Q: What about the inhibition [4] of the same compound?
A: Its inhibition is “inactive”.

Q: What about the inhibition [5] of the same compound?
A: The inhibition was 69%.

Q: Which IC50 [6] does the source give for `CCCCCCCN(C)[C@H]1CC[C@H]2[C@@H]3CC[C@H]4N(C)C(=O)CC[C@]4(C)[C@H]3CC[C@]12C` here?
A: Its IC50 is 189 nM.

Q: What about the inhibition [4] of the same compound?
A: Its inhibition is “inactive”.

Q: What about the inhibition [5] of the same compound?
A: Its inhibition is 69%.

Q: What does the source list for `CCCCCCCCCCN(C=O)C1CC[C@H]2[C@@H]3CC[C@H]4N(C)C(=O)CC[C@]4(C)[C@H]3CC[C@]12C` (stereo not given in full)?
A: inhibition [7]: 49%; IC50 [6]: 195 nM; inhibition [5]: 69%

Q: Which inhibition [8] does the source give for `CCCCCCCN(C(=O)c1c(F)cccc1F)[C@H]1CC[C@H]2[C@@H]3CC[C@H]4N(C)C(=O)CC[C@]4(C)[C@H]3CC[C@]12C` here?
A: Its inhibition is 84%.

Q: What about the inhibition [5] of the same compound?
A: Its inhibition is 69%.

Q: What does the source list for `CCCCCCCN(CCCC)[C@H]1CC[C@H]2[C@@H]3CC[C@H]4N(C)C(=O)CC[C@]4(C)[C@H]3CC[C@]12C`?
A: inhibition [8]: 76%; inhibition [4]: inactive; inhibition [5]: 69%

Q: What does the source list for `CN1C(=O)CC[C@]2(C)[C@H]3CC[C@@]4(C)[C@@H](CC[C@@]45CCC(C)(C)C(=O)O5)[C@@H]3CC[C@@H]12`?
A: inhibition [1]: Active; IC50 [6]: 116 nM; inhibition [2]: inactive; inhibition [3]: 90%; inhibition [5]: 69%

Q: How did the inhibition [5] turn out when `CCCCCCCCCCN(C=O)C1CC[C@H]2[C@@H]3CC[C@H]4NC(=O)CC[C@]4(C)[C@H]3CC[C@]12C` (stereo not given in full) was run?
A: Its inhibition is 69%.

Q: For `CCCCCCCN(C(=O)c1ccc(F)cc1)[C@H]1CC[C@H]2[C@@H]3CC[C@H]4N(C)C(=O)CC[C@]4(C)[C@H]3CC[C@]12C`, which inhibition [8] is on record?
A: The inhibition was 84%.

Q: What about the inhibition [5] of the same compound?
A: The inhibition was 69%.

Q: Which inhibition [5] does the source give for `CCCCCCCN(C)C1CC[C@H]2[C@@H]3CC[C@H]4NC(=O)CC[C@]4(C)[C@H]3CC[C@]12C` (stereo not given in full) here?
A: The inhibition was 69%.

Q: Which inhibition [8] does the source give for `CCCCCCCN(C=O)[C@H]1CC[C@H]2[C@@H]3CC[C@H]4N(C)C(=O)CC[C@]4(C)[C@H]3CC[C@]12C` here?
A: The inhibition was 94%.

Q: And the inhibition [5]?
A: Its inhibition is 69%.

Q: Which inhibition [8] does the source give for `C[C@]12CC[C@@H]3c4ccc(O)cc4CC[C@H]3[C@@H]1CC[C@@H]2O` here?
A: Its inhibition is 1.1%.

Q: And the inhibition [9]?
A: The inhibition was 0%.

Q: Which results are given for `O=c1c(-c2ccc(O)cc2)coc2cc(O)cc(O)c12`?
A: inhibition [8]: 0%; inhibition [9]: 0%

Q: `C[C@]12CC[C@@H]3c4ccc(O)cc4CC[C@H]3[C@@H]1CC[C@@]21CCC(=O)O1` was tested. Which inhibition [8] did it give?
A: Its inhibition is 3.9%.

Q: And the inhibition [9]?
A: Its inhibition is 3.1%.

Q: `CCCN(C=O)[C@H]1CC[C@H]2[C@@H]3CC[C@H]4N(C)C(=O)CC[C@]4(C)[C@H]3CC[C@]12C` was tested. Which inhibition [8] did it give?
A: The inhibition was 21.7%.

Q: And the inhibition [9]?
A: The inhibition was 56.3%.
